Results: ChEMBL document CHEMBL1135396, “Synthesis and inotropic activity of 1-(O-aminoalkyloximes) of perhydroindene derivatives as simplified digitalis-like compounds acting on the Na(+),K(+)-ATPase” (J Med Chem, 2002)

How the values were obtained:
[1] = target: Sodium/potassium-transporting ATPase; assay: 50% displacement of the specific [3H]ouabain binding from the dog kidney Na+/K+ ATPase; format: protein-complex assay, Canis lupus familiaris
In short: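 [3H]ouabain binding was measured on isolated, purified dog kidney Na+,K+-ATPase (α1 isoform), with compounds used within 1–4 h of dissolution.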

[2] = target: Sodium/potassium-transporting ATPase; assay: 30% displacement of the specific [3H]ouabain binding from the dog kidney Na+/K+ ATPase; format: protein-complex assay, Canis lupus familiaris
Cavia porcellus [3] = organism: Cavia porcellus; assay: Concentration of compound to obtain maximum inotropic activity on electrically driven guinea pig left atrium; format: functional, Cardiac atrium
In short: (§1)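 Electrically paced guinea pig left atria (platinum electrodes, 1 Hz, 1 ms pulses at twice threshold voltage) were equilibrated for 60 min. Cumulative compound concentrations were then added, each left in contact until maximal response or arrhythmias appeared. Force of contraction was recorded.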

Cavia porcellus [4] = organism: Cavia porcellus; assay: Maximal increase in force of contraction in electrically driven guinea pig left atrium; format: functional, Cardiac atrium; in short: as §1
[5] = target: Sodium/potassium-transporting ATPase; assay: 45% displacement of the specific [3H]ouabain binding from the dog kidney Na+/K+ ATPase; format: protein-complex assay, Canis lupus familiaris
[6] = target: Sodium/potassium-transporting ATPase; assay: 35% displacement of the specific [3H]-ouabain binding from the dog kidney Na+/K+ ATPase; format: protein-complex assay, Canis lupus familiaris
[7] = target: Sodium/potassium-transporting ATPase; assay: 20% displacement of the specific [3H]ouabain binding from the dog kidney Na+/K+ ATPase; format: protein-complex assay, Canis lupus familiaris
Cavia porcellus [8] = organism: Cavia porcellus; assay: Concentration of compound producing 50% of the maximal increase in force of contraction in electrically driven guinea pig left atrium; format: functional; conditions: Cardiac atrium
In short: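 Whole guinea pig left atria were paced through platinum electrodes with 1 Hz square-wave pulses (1 ms, twice threshold voltage) and equilibrated for 60 min. Compounds were then added cumulatively, each concentration held until maximal response or arrhythmia. The concentration giving half-maximal increase in contractile force was calculated from concentration–response curves.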

SMILES | IC50 [1] [µM] | also measured
CN(C)CCCCO/N=C/[C@H]1CC[C@]2(O)C[C@@H](C3CCCCC3)CC[C@]12C | 10 | –
CN(C)CCO/N=C/[C@H]1CC[C@]2(O)C[C@H](CC3CCCCC3)CC[C@]12C | 100 | –
CN(C)CCO/N=C/[C@H]1CC[C@]2(O)C[C@H](c3ccccc3)CC[C@]12C | – | IC50 [2]: > 100 µM
CN(C)CCO/N=C/[C@H]1CC[C@]2(O)C[C@@H](c3cccc(CO)c3)CC[C@]12C | 5 | –
CN(C)CCO/N=C/[C@H]1CC[C@]2(O)CC([C@H]3CC[C@H](O)CC3)CC[C@]12C (some centres not stated) | 1 | –
CN(C)CCO/N=C\C[C@H]1CC[C@]2(O)C[C@@H](C3CCCCC3)CC[C@]12C | 1.6 | –
C[C@H]1O[C@@H](O[C@H]2[C@@H](O)C[C@H](O[C@H]3[C@@H](O)C[C@H](O[C@H]4CC[C@@]5(C)[C@H](CC[C@@H]6[C@@H]5C[C@@H](O)[C@]5(C)[C@@H](C7=CC(=O)OC7)CC[C@]65O)C4)O[C@@H]3C)O[C@@H]2C)C[C@H](O)[C@@H]1O [DIGOXIN] | – | Concentration giving maximal inotropic effect (Cavia porcellus [3]): 1 µM; Increase (Emax) (Cavia porcellus [4]): 184%
Cc1ccc([C@H]2CC[C@]3(C)[C@@H](/C=N/OCCN)CC[C@]3(O)C2)cc1 | 6.3 | –
CN(C)CCO/N=C/[C@H]1CC[C@]2(O)C[C@H](Cc3ccccc3)CC[C@]12C | – | IC50 [5]: > 100 µM
C[C@]12CC[C@H](c3ccccc3)C[C@@]1(O)CC[C@@H]2CNOCCN | 20 | –
C[C@]12CC[C@H](c3ccc(CO)cc3)C[C@@]1(O)CC[C@@H]2/C=N/OCCN | 2.5 | –
CN(C)CCO/N=C/[C@H]1CC[C@]2(O)C[C@@H](c3ccccc3)CC[C@]12C | 3.2 | –
CN(C)CCO/N=C/[C@H]1CC[C@]2(O)C/C(=C\c3ccccc3)CC[C@]12C | 8 | –
CN(C)CCO/N=C/[C@H]1CC[C@]2(O)C[C@@H](Cc3ccccc3)CC[C@]12C | 3.2 | –
C[C@]12CC[C@H](O)C[C@H]1CC[C@@H]1[C@@H]2CC[C@]2(C)[C@@H](/C=C/C=N/OCCN)CC[C@]12O | 0.016 | Concentration giving maximal inotropic effect (Cavia porcellus [3]): 0.3 µM; Increase (Emax) (Cavia porcellus [4]): 155%
CN(C)CCO/N=C/[C@H]1CC[C@]2(O)C[C@@H](c3cccnc3)CC[C@]12C | 13 | –
CC(/C=N/OCCN)=C\[C@H]1CC[C@]2(O)C[C@@H](C3CCCCC3)CC[C@]12C | 1.3 | –
C[C@]12CC[C@H](c3ccccc3)C[C@@]1(O)CC[C@@H]2/C=N/OCCN | 4 | –
CN(C)CCO/N=C/CC[C@H]1CC[C@]2(O)C[C@@H](C3CCCCC3)CC[C@]12C | 5 | –
CN(C)CCO/N=C/[C@H]1CC[C@]2(O)[C@@H]3CC[C@@H]4C[C@@H](O)CC[C@]4(C)[C@H]3CC[C@]12C | 0.04 | Increase (Emax) (Cavia porcellus [4]): 39%
C[C@]12CC[C@H](c3ccccc3)C[C@@]1(O)CC[C@@H]2/C=N/N=C(N)N | – | IC50 [6]: > 100 µM
Cc1ccc([C@H]2CC[C@]3(C)[C@@H](/C=N/OCCN(C)C)CC[C@]3(O)C2)cc1 | 10 | –
C[C@]12CC[C@H](C3CCCCC3)C[C@@]1(O)CC[C@@H]2/C=N/OCCCN | 0.8 | –
C[C@]12CC[C@H](O)C[C@H]1CC[C@@H]1[C@@H]2CC[C@]2(C)[C@@H](C3=CC(=O)OC3)CC[C@]12O [DIGITOXIGENIN] | – | Concentration giving maximal inotropic effect (Cavia porcellus [3]): 3 µM; Increase (Emax) (Cavia porcellus [4]): 200%
C[C@]12CC[C@H](C3CCCCC3)C[C@@]1(O)CC[C@@H]2/C=N/OCCN | 1 | –
CN(C)CCO/N=C/[C@H]1CC[C@]2(O)C[C@@H](c3ccc(O)cc3)CC[C@]12C | 2.5 | –

SMILES | IC50 [1] [µM] | also measured
C[C@]12CCCC[C@@]1(O)CC[C@@H]2/C=N/OCCCN | – | IC50 [7]: > 100 µM
CC(/C=N/N=C(N)N)=C\[C@H]1CC[C@]2(O)C[C@@H](C3CCCCC3)CC[C@]12C | – | IC50 [6]: > 100 µM
C[C@]12CC[C@H](c3cccc(CO)c3)C[C@@]1(O)CC[C@@H]2/C=N/OCCN | 2.5 | –
C[C@]12CC[C@H](C3CCCCC3)C[C@@]1(O)CC[C@@H]2C1=CC(=O)OC1 | – | IC50 [2]: > 10 µM
CN(C)CCO/N=C/[C@H]1CC[C@]2(O)C[C@@H](c3ccncc3)CC[C@]12C | 2.5 | –
CN(C)CCO/N=C/C=C/[C@H]1CC[C@]2(O)C[C@@H](C3CCCCC3)CC[C@]12C | 1 | Concentration giving maximal inotropic effect (Cavia porcellus [3]): 100 µM; EC50 (Cavia porcellus [8]): 20 µM; Increase (Emax) (Cavia porcellus [4]): 50%
CN(C)CCO/N=C/[C@H]1CC[C@]2(O)C[C@@H](c3cccc(O)c3)CC[C@]12C | 10 | –
C[C@]12CC[C@H](C3CCCCC3)C[C@@]1(O)CC[C@@H]2CC/C=N/OCCN | 3.2 | –
CN(C)CCO/N=C/[C@H]1CC[C@]2(O)CC([C@H]3CC[C@@H](O)CC3)CC[C@]12C (some centres not stated) | 1.6 | –
CN(C)CCO/N=C/[C@H]1CC[C@]2(O)C[C@@H](c3ccc(OCCN(C)C)cc3)CC[C@]12C | 1 | –
C[C@]12CC[C@H](C3CCCCC3)C[C@@]1(O)CC[C@@H]2/C=N/OCCCCN | 13 | –
CN(C)CCO/N=C/[C@H]1CC[C@]2(O)C[C@@H](c3ccc(CO)cc3)CC[C@]12C | 8 | –
CN(C)CCONC[C@H]1CC[C@]2(O)C[C@@H](c3ccccc3)CC[C@]12C | 10 | –
C[C@]12CC[C@H](C3CCCCC3)C[C@@]1(O)CC[C@@H]2C/C=N\OCCN | 1.6 | –
C[C@]12CC[C@H](C3CCCCC3)C[C@@]1(O)CC[C@@H]2/C=C/C=N/OCCN | 1 | Concentration giving maximal inotropic effect (Cavia porcellus [3]): 100 µM; EC50 (Cavia porcellus [8]): 15 µM; Increase (Emax) (Cavia porcellus [4]): 90%
Cc1cccc([C@H]2CC[C@]3(C)[C@@H](/C=N/OCCN)CC[C@]3(O)C2)c1 | 3.2 | –
C[C@]12CC[C@H](C3CCCCC3)C[C@@]1(O)CC[C@@H]2/C=N/N=C(N)N | 63 | –
CN(C)CCO/N=C/[C@H]1CC[C@]2(O)C[C@@H](C3CCCCC3)CC[C@]12C | 1.6 | Concentration giving maximal inotropic effect (Cavia porcellus [3]): 100 µM; EC50 (Cavia porcellus [8]): 12 µM; Increase (Emax) (Cavia porcellus [4]): 70%
CN(C)CCO/N=C/[C@H]1CC[C@]2(O)C/C(=C/c3ccccc3)CC[C@]12C | 50 | –
CC(/C=N/OCCN(C)C)=C\[C@H]1CC[C@]2(O)C[C@@H](C3CCCCC3)CC[C@]12C | 2 | –
CN(C)CCO/N=C/C=C/[C@H]1CC[C@]2(O)[C@@H]3CC[C@@H]4C[C@@H](O)CC[C@]4(C)[C@H]3CC[C@]12C | 0.025 | Concentration giving maximal inotropic effect (Cavia porcellus [3]): 0.3 µM; Increase (Emax) (Cavia porcellus [4]): 191%
C[C@]12CC[C@H](C3CCCCC3)C[C@@]1(O)CC[C@@H]2/C=C/C=N/N=C(N)N | 16 | –
CN(C)CCO/N=C/[C@H]1CC[C@]2(O)C[C@@H](CC3CCCCC3)CC[C@]12C | 4 | –
CN(C)CCCO/N=C/[C@H]1CC[C@]2(O)C[C@@H](C3CCCCC3)CC[C@]12C | 3.2 | –
Cc1cccc([C@H]2CC[C@]3(C)[C@@H](/C=N/OCCN(C)C)CC[C@]3(O)C2)c1 | 5 | –
